Each structure is given as a SMILES string. “Also recorded” adds a separate entry of the source.

Experimental findings from publication PMC5515376 (Nature, 2016) are described below.

In assay [1] the test system is P. berghei (ANKA) liver stage. In words: In vitro P. berghei liver-stage assay. As to conditions: read-out: EC50, liver stages; in vitro. In kind it is cell-based, Plasmodium berghei. In a few lines: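 HepG2 cells (~17,500 per well, in duplicate) were cultured 18–24 h, then the medium was exchanged and compound added. After 1 h, 4,000 P. berghei ANKA GFP–luc sporozoites per well were added, freshly dissected from A. stephensi mosquitoes. Plates were spun 10 min at 1,000 r.p.m. and incubated 48 h at 37 °C. Parasite load was read by Bright-Glo luminescence.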

The target in the next assay is recombinant human DHODH (Homo sapiens, UniProt Q02127). In words: Human DHODH biochemical assay. In a few lines:
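Recombinant human DHODH at 13 nM was tested against a 20-point inhibitor dilution series. Reactions contained 1 mM L-dihydroorotate (excess), 100 µM dodecylubiquinone as electron acceptor and 60 µM 2,6-dichloroindophenol as indicator, in 50 mM Tris-HCl pH 8.0, 150 mM KCl and 0.1% Triton X-100. Reactions ran 20 min at 25 °C and were read at OD600.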

The subject of the next assay is P. falciparum Dd2. In words: In vitro P. falciparum blood-stage growth inhibition assay. Format: cell-based, Plasmodium falciparum. The following applies: read-out: EC50, asexual blood stages; in vitro.
Assay [2] concerns P. falciparum CYTb^G33V strain. In words: Growth inhibition, P. falciparum CYTb^G33V mutant strain. In kind it is cell-based, Plasmodium falciparum.
For assay [3], the system named is PfscDHODH (P. falciparum line expressing S. cerevisiae DHODH). In words: Growth inhibition, PfscDHODH transgenic line. Format: cell-based, Plasmodium falciparum. As to conditions: relative to Dd2. In a few lines: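 Asexual blood-stage parasites were cultured to 3–8% parasitaemia, counted on Giemsa smears, and diluted in medium to 2.0% parasitaemia and 2.0% haematocrit. This suspension was added to compound dispensed from DMSO, giving a final 1% parasitaemia and 1% haematocrit, with mefloquine as control. Plates were incubated for 72 h at 37 °C. Growth was read by SYBR Green I fluorescence in Tris/EDTA/saponin/Triton X-100 lysis buffer.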

The test system of the next assay is TM90C6B strain. In words: Growth inhibition, TM90C6B strain. In kind it is cell-based, Plasmodium falciparum. The following applies: TM90C6B strain (atovaquone resistant).

recombinant human DHODH, sequence (Q02127 whole entry): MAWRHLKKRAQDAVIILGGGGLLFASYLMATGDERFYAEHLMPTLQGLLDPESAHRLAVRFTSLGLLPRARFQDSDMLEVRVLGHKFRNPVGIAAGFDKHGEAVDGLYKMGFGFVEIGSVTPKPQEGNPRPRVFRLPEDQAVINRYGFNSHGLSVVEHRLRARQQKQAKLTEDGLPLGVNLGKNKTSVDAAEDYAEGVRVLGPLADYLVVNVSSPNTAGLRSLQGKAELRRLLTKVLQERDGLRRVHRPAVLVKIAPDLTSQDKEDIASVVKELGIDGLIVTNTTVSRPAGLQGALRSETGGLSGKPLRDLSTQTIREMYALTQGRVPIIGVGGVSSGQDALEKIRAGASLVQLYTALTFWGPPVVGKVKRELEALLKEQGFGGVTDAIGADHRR

For `CCCNC(=O)N1[C@H](C#N)[C@H](c2ccc(C#Cc3cccc(F)c3)cc2)[C@H]1CO` [BRD7539], the concentration giving a half-maximal response (EC50) was found to be 15 nM in assay [1] and 10 nM with P. falciparum Dd2. At recombinant human DHODH, the “Inhibition of human DHODH orthologue” value is recorded as “no inhibition”. Further, the Change in potency entry (in assay [2]; in the assay on TM90C6B strain) was “unaffected” throughout. For the same compound, the “Potency against PfscDHODH” value in assay [3] was “markedly reduced potency; also recorded: selectively reduced potency”.

As usually defined, the EC50 is the concentration that produces a half-maximal response.
